Assay outcomes as filed in PubChem BioAssay.
Rtt109 HAT inh – inhibitors of Candida albicans Rtt109/Vps75 histone acetyltransferase; Q5AAJ8; purified Rtt109/Vps75, ThioGlo CoA-SH fluorescence, 4 h; inhibition, % at 34.9 µM; 330,000 compounds, 0.16% hits;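 active means inhibition of at least 50% in every replicate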
Target sequence (Q5AAJ8 whole entry, looked up): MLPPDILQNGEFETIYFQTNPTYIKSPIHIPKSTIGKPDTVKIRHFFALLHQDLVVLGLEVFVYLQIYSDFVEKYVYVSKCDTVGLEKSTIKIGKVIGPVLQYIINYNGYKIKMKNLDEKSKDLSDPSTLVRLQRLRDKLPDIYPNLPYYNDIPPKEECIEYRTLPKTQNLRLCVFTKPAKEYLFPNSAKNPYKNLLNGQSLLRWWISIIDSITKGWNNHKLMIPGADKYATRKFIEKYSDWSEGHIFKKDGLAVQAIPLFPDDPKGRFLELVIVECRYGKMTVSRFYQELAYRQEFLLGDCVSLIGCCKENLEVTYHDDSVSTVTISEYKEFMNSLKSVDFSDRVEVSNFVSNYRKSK
INS-1E GSIS act – GLuc luminescence reporter in INS-1E cells, primary screen for activators of glucose-dependent secretion of insulin | INS-1E GLuc reporter insulin secretion, 2-3 h | activation, % at 16.6 µM | 370,000 compounds, 0.61% hits;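 active means lowest replicate activation of at least 40%, so every replicate reaches that level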;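 further: 0% = median of neutral control wells and 100% = median of IBMX positive control wells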
dFosB activator – mouse delta FosB homodimer activation | P13346 | AID 493131 | purified delta FosB, TAMRA-CDK5 oligo fluorescence polarization; percent of positive-control signal above neutral wells | 340,000 compounds, 0.99% hits | activation, % at 25 µM;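 active means mean activation above about 17%, with every replicate also reaching it, limit read from the data, passing the limit was not always enough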
Cneo AK release – Cryptococcus neoformans lysis via adenylate kinase release; C. neoformans lysis, adenylate kinase release luminescence, 4 h; normalised: neutral wells 0, clomiphene wells 100; lysis activity, % at 15 µM; 360,000 compounds, 0.2% hits;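 active means mean lysis activity across replicates of at least 80%, whatever share of replicates individually reach that level; inactive means mean lysis activity below 80%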
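Assay system: log-phase C. neoformans yeast / Quantity: yeast cell density of 5 × 10^6 cells/mL / Medium: fresh YPD growth medium / Compound: single dose / Timing: static 4 h at 37 °C with compound, 1 h detection / Measured by: adenylate kinase release luminescence / Read-out: lysis from increased AK signal / Benchmarks: Clomiphene as positive lysis control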
Env fusion inh – inhibitors of HIV Env-mediated cell fusion; 360,000 compounds, 1.1% hits; HeLa-JRFL Env/CEM21 cell fusion, luciferase; inhibition, % at 12.3 µM;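 active means mean replicate inhibition score of at least 50 and every replicate individually at or above 50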;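 further: 0% = plate neutral controls and 100% = maraviroc near 300 nM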
miR-122 sensor – inhibitors of miR-122 in Huh7 cells. Huh7 miR-122 Renilla luciferase sensor, 48 h; neutral wells = 0, positive control = 100. activation (reporter increase), % at 12.5 µM. 340,000 compounds, 0.3% hits. AID 602342;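 active means mean replicate activation score at least 90 and every replicate individually at or above 90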;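 further: higher luciferase means less miR-122 activity so hits act as miR-122 inhibitors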
Numbers without * were called inactive; nt = no result given; [ ] = remark or other dose. The list is not random: actives were taken first. Their share in the collection is about 2.4%.

SMILES	Rtt109 HAT inh	INS-1E GSIS act	dFosB activator	Cneo AK release	Env fusion inh	miR-122 sensor
CCCc1nc2sc3c(SCC(=O)NCc4ccco4)ncnc3c2c2c1CCC2	5	61*	-34	1	-26	-6
CC(=O)Nc1ccc(S(=O)(=O)NC2CC3CCC2C3)cc1 (stereo not given)	6	-10	-2	2	19	31
Cc1nc(NC(=O)c2cccnc2)ccc1Br	-1	nt	-4	-2	nt	-2
Fc1ccc(C2Nc3cccc4cccc(c34)N2)cc1	4	-4	25*	-1	4	10
CCOC(=O)c1c(C)[nH]c(C(=O)COC(=O)c2ccncc2)c1C	-4	nt	-7	3	nt	-4
CC1(C)CC(=O)C(C=NC2CC(C)(C)NC(C)(C)C2)=C(O)C1	nt	44*	3	5	nt	nt
Cc1ccc(S(=O)(=O)N(C)C[C@H]2Oc3cc(-c4cccc(F)c4)ccc3S(=O)(=O)N([C@@H](C)CO)C[C@H]2C)cc1	nt	6	nt	-3	69*[16.7 µM]	13[16.7 µM]
COc1ccccc1N(C)S(=O)(=O)c1ccc(Cl)c(C(=O)NCC2(N(C)C)CCCCC2)c1	3	-17	-3	nt	95*	-9
CC(C)c1nc(SCC(=O)Nc2c[nH]c(=O)[nH]c2=O)c2cnn(-c3ccccc3)c2n1	2	11	153*	nt	-3	1
O=C(NCCC1=CCCCC1)C1CCC(CNS(=O)(=O)c2ccccc2)CC1 (stereo not given)	-17	34	-2	nt	-16	nt
COc1ccccc1CCn1cnc(-c2ccc(Cl)cc2)c1CC(C)C	nt	307*	nt	nt	25	nt
C[C@H]1CCCCO[C@H](CN(C)Cc2ccc(C(F)(F)F)cc2)[C@@H](C)CN([C@@H](C)CO)C(=O)c2cc(NC(=O)Nc3ccc4c(c3)OCO4)ccc2O1	nt	-10	nt	2	60*[16.7 µM]	-1[16.7 µM]
CCn1c(O)c(N=NC(=O)CNC(=O)c2ccco2)c2ccccc21	21	9	3	nt	10	nt
O=C(NN1C(=O)/C(=C/c2ccc(O)c(O)c2)SC1=S)c1ccccc1	-2	-54	7	-4	-5	nt
CCN(CC)S(=O)(=O)c1cc(NS(=O)(=O)c2cc(Cl)ccc2Cl)ccc1C	2	-34	-8	0	nt	392*
OCCN1CCN(CC(O)COc2ccc(Cl)cc2)CC1 (stereo not given)	-19	nt	-1	-2	nt	-2
COc1ccc(CNC(=O)CCn2c(=O)oc3ccccc32)c(OC)c1	-2	58*	-10	0	-5	4
O=C(NNC(=O)C1CC1c1ccccc1)Nc1cccc(Cl)c1 (stereo not given)	7	-12	-1	0	56*	nt
CC(=O)N1CC2(C1)[C@@H](c1ccccc1)[C@@H](CO)N2CC1CCOCC1	nt	-11	nt	nt	nt	nt
C[C@@H](NC(=O)C[C@@H]1C[C@@H]2c3cc(NC(=O)Nc4ccccc4F)ccc3O[C@@H]2[C@@H](CO)O1)c1ccccc1	nt	105*	nt	1	15[16.7 µM]	5[16.7 µM]
CN(C)C(=O)CCC(=O)N1CCCC(C(=O)c2ccc3c4c(cccc24)CC3)C1 (stereo not given)	0	-13	-1	-1	80*	-3
COCOCCn1cc(CN2CCS(=O)(=O)N(Cc3ccc(-c4ccc(Cl)cc4)cc3)C(C)C2=O)nn1 (stereo not given)	nt	2	nt	2	57*	-9
CC(C)CC#Cc1cnc2c(c1)C(=O)N([C@@H](C)CO)C[C@@H](C)[C@H](CN(C)Cc1cccc(F)c1)O2	nt	-2	nt	1	25[16.7 µM]	-2[16.7 µM]
C#CCOCCOCCOCCNc1nc(N2CCN(C(=O)CCCCCCCCCCNC(=O)[C@H]([C@@H](C)CC)n3cc(CCCCN=C(N)N)nn3)CC2)nc(N2CCN(C(=O)CCCCCCCCCCNC(=O)[C@H](CO)n3cc(CCCCCN)nn3)CC2)n1	87*	nt	-368	-1	nt	-9
C=CCN=C1NN=C(c2ccc3c(c2)OCCO3)CS1	2	10	-5	-1	32	154*
SMILES	Rtt109 HAT inh	INS-1E GSIS act	dFosB activator	Cneo AK release	Env fusion inh	miR-122 sensor
COc1ccc(NC(=O)CCCN2C(=O)C(c3ccccc3)Oc3cccnc32)cc1OC (stereo not given)	2	27	-1	-2	4	6
O=C(Nc1ccccc1)C1Cc2c(-c3ccccc3Oc3ccccc3)ccnc2O1 (stereo not given)	nt	-12	nt	1	11	-4
Cc1noc(C)c1S(=O)(=O)Nc1ccc2c(c1)C(=O)N([C@@H](C)CO)C[C@@H](C)[C@H](CN(C)S(=O)(=O)c1cn(C)cn1)OCCCC[C@H](C)O2	nt	13	nt	-3	9[16.7 µM]	-6[16.7 µM]
O=C(N[C@H]1CC[C@@H](CC(=O)N2CCOCC2)O[C@@H]1CO)c1ccccn1	nt	-8	nt	-2	nt	nt
O=C(c1cccc(F)c1)N1CCCc2ccccc21	0	84*	-1	-2	0	-1
CCCCc1c(-c2ccccc2OC)ncn1Cc1ccc(Cl)cc1Cl	nt	nt	nt	nt	12	nt
